This note sets out measurements from ChEMBL document CHEMBL4145615, “Indolyl Azaspiroketal Mannich Bases Are Potent Antimycobacterial Agents with Selective Membrane Permeabilizing Effects and in Vivo Activity” (J Med Chem, 2018).

Broadly, the HC50 is the concentration giving 50% haemolysis. In general, IC50 refers to the concentration needed to halve the response being measured. One may read the MIC50 as the lowest concentration that inhibits either 50% of growth or 50% of the strains tested, depending on the study. A word on the MIC90: it is an inhibitory concentration at the 90% level, which refers to growth in some studies and to a panel of isolates in others. Usually ΔTm stands for the change in melting temperature against a reference sample.

≈ marks a conversion by molar mass, not a printed value. Bounds are passed on as bounds.

Data set [1] in a line: Hemolytic activity against human RBC after 1 hr. In kind it is ADME, cell-based, Erythrocyte. Particulars: red blood cells (erythrocytes). The gist of the method: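 Human red blood cells were exposed to the test compound at a range of concentrations in phosphate-buffered saline for 1 h at 37°C. Hemolysis was referenced to 2% Triton X-100, taken as 100% hemolysis. The value reported is the concentration that lyses 50% of RBCs.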

In data set [2] the test system is Vero C1008. Nature of the data set: Cytotoxicity against African green monkey Vero E6 cells assessed as cell growth inhibition after 48 hrs by celltitre 96 aqueous one-based assay. Particulars: Chlorocebus sabaeus, Vero C1008, 48 h.
Data set [3] deals with Mycobacterium tuberculosis. Description: Antimycobacterial activity against Mycobacterium tuberculosis H37Rv ATCC 27294 after 7 days by broth dilution method. Type of data set: functional. Particulars: H37Rv ATCC 27294, 168 h. (In broth dilution the organism is exposed to a series of concentrations in liquid medium.)
The nature of data set [4]: Selectivity index, ratio of IC50 for African green monkey Vero E6 cells to MIC50 for Mycobacterium bovis BCG ATCC 35734. As to conditions: read-out: Selectivity Index. Type of data set: toxicity, Vero C1008.
Data set [5] deals with Lipid bilayer.

`CCCCCCCCn1cc(CNCC2CC3CCC2C3)c2ccc(OC)cc21` (configuration not stated) came in with an HC50 at 1 h in data set [1] of 19 µM. Moreover, in data set [2], the half-maximal inhibitory concentration (IC50) is 10 µM.
Consider `CCCCCCCCn1ccc2ccc(OCCCN3CCCCCC3)cc21`, for which the IC50 in data set [2] was found to be 33 µM.
For `CCCCCCCCn1cc(CN2CCCC3(CC2)OCCS3)c2ccc(OC)cc21` (configuration not stated), in data set [1], the concentration for 50% haemolysis (HC50) at 1 h was > 300 µM. In addition, the IC50 in data set [2] is 35 µM.
As for `CCCCCCCCn1cc(CN2CCC3(CC2)SCCCS3)c2ccc(OC)cc21`, in data set [1], the 50% haemolytic concentration (HC50) at 1 h was > 300 µM. For the same compound, in data set [2], the IC50 was 152 µM. In data set [3], this compound registered an MIC50 of 0.5 µM (≈ 0.23 µg/mL) and an MIC90 of 0.78 µM (≈ 0.359 µg/mL).
`COc1ccc(CCCn2cc(CN3CCC4(CC3)OCCO4)c3ccc(OC)cc32)cc1`: the IC50 in data set [2] turned out to be 31 µM.
Regarding `COc1ccc2c(CN3CCC4(CC3)OCCCO4)cn(CCCOc3ccccc3)c2c1`, the HC50 at 1 h in data set [1] is > 300 µM.
Turning to `CCCCCCCCn1cc(CN2CCC3(CC2)OCCCO3)c2ccc(C#N)cc21`, the HC50 at 1 h in data set [1] is > 300 µM. The IC50 in data set [2] worked out at 22 µM.
With `CCCCCCCCn1cc(CN2CCC3(CC2)OC(C)C(C)O3)c2ccc(OC)cc21` (configuration not stated), in data set [1], the concentration for 50% haemolysis (HC50) at 1 h amounted to 76 µM. For the same compound, the half-maximal inhibitory concentration (IC50) in data set [2] was 34 µM. For the same compound, the selectivity ratio in data set [4] was 49.
With `COc1ccc(OCCCn2cc(CN3CCC4(CC3)OCCCO4)c3ccc(OC)cc32)cc1`, the concentration for 50% haemolysis (HC50) at 1 h in data set [1] was > 300 µM. For the same compound, in data set [2], the IC50 stood at 46 µM.
Compound `CCCCCCCCn1cc(CN2CCC3(CC2)OCCCO3)c2ccc(OCCC)cc21` showed an HC50 at 1 h in data set [1] of 27 µM. Moreover, in data set [2], the IC50 was found to be 29 µM.
For the compound `COc1ccc2c(CN3CCC4(CC3)OCCCO4)cn(CCCOc3ccc(C)cc3)c2c1`, in data set [1], the concentration for 50% haemolysis (HC50) at 1 h is > 300 µM.
In data set [1], `CCCCCCCCn1cc(CN2CCCC3(CC2)OCCCS3)c2ccc(OC)cc21` (configuration not stated) yielded an HC50 at 1 h of 132 µM. The IC50 in data set [2] was 34 µM.
The like results for `CCCCCCCCn1cc(CNCC2CC3CC3C2)c2ccc(OC)cc21` (configuration not stated) were, in that order, 33 µM and 10 µM.
The like results for `CCCCCCCCn1cc(CN2CCC3(CC2)OCCCO3)c2ccc(OCc3ccccc3)cc21` were, in that order, > 300 µM and 27 µM.
As for `CCCCCCCCn1cc(CN2CCCCC2)c2ccc(OC(C)C)cc21`, in data set [2], the IC50 is 26 µM.
For `CCCCCCCCn1cc(CNCC2CCC3(CCCC3)O2)c2ccc(OC)cc21` (configuration not stated), the IC50 in data set [2] amounted to 21 µM. For the same compound, the selectivity ratio in data set [4] worked out at 12.
As for `CCCCCCCCn1cc(CN2CCC3(CC2)SCCS3)c2ccc(OC)cc21`, in data set [1], the 50% haemolytic concentration (HC50) at 1 h is > 300 µM. In data set [2], the IC50 was > 200 µM. In data set [3], the MIC50 turned out to be 0.7 µM (≈ 0.313 µg/mL) and the MIC90 amounted to 1.1 µM (≈ 0.491 µg/mL). In data set [4], the selectivity ratio was > 400. The ΔTm in data set [5] was 4 °C.
Take `CCCCCCCCn1cc(CN2CCC3(CC2)OC[C@H](C)O3)c2ccc(OC)cc21`: the HC50 at 1 h in data set [1] worked out at 51 µM. Besides, the IC50 in data set [2] came to 34 µM.
In the case of `COc1ccc2c(CN3CCC4(CC3)OCCCO4)cn(CCCOCc3ccccc3)c2c1`, the IC50 in data set [2] is 54 µM.
On the same count and under the same terms, next, `CCCCCCCCn1cc(CN2CCCCC2)c2ccc(C#N)cc21`: 22 µM.
In the case of `CCCCCCCCn1cc(CN2CCC3(C=Cc4ccccc43)CC2)c2ccc(OC)cc21`, the HC50 at 1 h in data set [1] was > 300 µM. In addition, in data set [2], the IC50 came out at 44 µM. For the same compound, in data set [4], the selectivity ratio was found to be 44.
As for `COc1ccc2c(CN3CCC4(CC3)OCCCO4)cn(CCCOc3ccc(F)cc3)c2c1`, the HC50 at 1 h in data set [1] was > 300 µM.
Take `CCCCCCCCn1cc(CN2CCC3(CC2)OCCCO3)c2ccc([N+](=O)[O-])cc21`: the HC50 at 1 h in data set [1] was > 300 µM. Moreover, in data set [2], the half-maximal inhibitory concentration (IC50) was 28 µM.
The like results for `CCCCCCCCn1cc(CN2CCC3(CC2)OCCO3)c2ccc(OC(C)C)cc21` were, in that order, 56 µM and 41 µM.
With `CCCCCCCCn1cc(CNC2Cc3ccccc3C2)c2ccc(OC)cc21`, in data set [2], the IC50 worked out at 24 µM. The selectivity ratio in data set [4] was 6.
Take `CCCCCCCCn1ccc2cc(OCCCN3CCCCCC3)ccc21`: the IC50 in data set [2] stood at 34 µM. Also, the ΔTm in data set [5] was 1 °C.
As for `CCCCCCCCn1cc(CN2CCC3(CC2)OCCS3)c2ccc(OC)cc21`, the HC50 at 1 h in data set [1] is > 300 µM. Besides, in data set [2], the IC50 was determined as 64 µM. In data set [3], this compound yielded an MIC50 of 0.6 µM (≈ 0.258 µg/mL) and an MIC90 of 0.95 µM (≈ 0.409 µg/mL). Further, in data set [5], the ΔTm is 4 °C.
In data set [1], `CCCCCCCCn1cc(CNC2CCC3(CC2)OCCO3)c2ccc(OC)cc21` came in with an HC50 at 1 h of 207 µM. Further, the IC50 in data set [2] worked out at 22 µM.
The corresponding values for `CCCCCCCCn1cc(CN2CCC3(CC2)OCCO3)c2ccc(C#N)cc21` are > 300 µM and 59 µM.
For `CCCCCCCCn1cc(CN2CCC3(CCc4ccccc43)CC2)c2ccc(OC)cc21`, the HC50 at 1 h in data set [1] is > 300 µM. Further, in data set [2], the IC50 stood at 31 µM. Besides, the selectivity ratio in data set [4] is 31.
Take `CCCCCCCCn1cc(CN2CCC3(CC2)OCCO3)c2ccc([N+](=O)[O-])cc21`: the concentration for 50% haemolysis (HC50) at 1 h in data set [1] was > 300 µM. The IC50 in data set [2] was found to be 62 µM.
In the case of `COc1ccc2c(CN3CCCCC3)cn(CCCc3ccccc3)c2c1`, in data set [2], the IC50 amounted to 43 µM.
On to `COc1ccc2c(CN3CCC4(CC3)OCCCO4)cn(CCCCc3ccccc3)c2c1`, for which the HC50 at 1 h in data set [1] was > 300 µM. For the same compound, the IC50 in data set [2] stood at 21 µM.
The corresponding values for `CCCCCCCCn1cc(CN2CC(c3ccccc3)C2)c2ccc(OC)cc21` are > 300 µM and 44 µM.
The like results for `CCCCCCCCn1cc(CN2CCC3(CC2)OCCCO3)c2ccc(OC(C)C)cc21` were, in that order, 29 µM and 20 µM.
The corresponding values for `CCCCCCCCn1cc(CN2CCC3(CC2)OCCO3)c2ccc(OCCC)cc21` are 31 µM and 29 µM.
Compound `CCCCCCCCn1cc(CN2CCC3(CCN(Cc4ccccc4)CC3)CC2)c2ccc(OC)cc21` registered an HC50 at 1 h in data set [1] of 69 µM. The IC50 in data set [2] stood at 14 µM.
As for `CCCCCCCCn1cc(CN2CCOC3(CCCOC3)C2)c2ccc(OC)cc21` (configuration not stated), in data set [1], the HC50 at 1 h is > 300 µM. For the same compound, the IC50 in data set [2] was > 500 µM. Further, the selectivity ratio in data set [4] is > 278.
As to `CCCCCCCCn1cc(CN2CCC3(CCO3)CC2)c2ccc(OC)cc21`, the HC50 at 1 h in data set [1] came out at 88 µM. Also, the IC50 in data set [2] turned out to be 31 µM. Further, the selectivity ratio in data set [4] amounted to 16.
On to `COc1ccc2c(CN3CCC4(CC3)OCCO4)cn(CCCc3ccccc3)c2c1`, for which, in data set [2], the IC50 was 35 µM.
On the same count and under the same terms, next, `CCCCCCCCn1cc(CN2CCCCC2)c2ccc([N+](=O)[O-])cc21`: 23 µM.
The compound `CCCCCCCCn1cc(CN2CCC3(CC2)OC[C@@H](C)O3)c2ccc(OC)cc21` registered an HC50 at 1 h in data set [1] of 75 µM. For the same compound, the IC50 in data set [2] is 37 µM.
On to `CCCCCCCCn1cc(CNCC2CCC3CC3C2)c2ccc(OC)cc21` (configuration not stated), for which, in data set [2], the IC50 was found to be 20 µM. The selectivity ratio in data set [4] was found to be 13.
As for `CCCCCCCCn1cc(CN2CCC3(CC2)OCCO3)c2ccc(OCc3ccccc3)cc21`, the concentration for 50% haemolysis (HC50) at 1 h in data set [1] was > 300 µM. For the same compound, in data set [2], the IC50 came out at 36 µM.
In the case of `COc1ccc2c(CN3CCC4(CC3)OCCCO4)cn(CCCOc3ccc(C)c(C)c3)c2c1`, the HC50 at 1 h in data set [1] was > 300 µM.
As to `CCCCCCCCn1cc(CN2CCC3(CC2)OCCCO3)c2cccc([N+](=O)[O-])c21`, the concentration for 50% haemolysis (HC50) at 1 h in data set [1] was > 300 µM. The IC50 in data set [2] was 49 µM.
Compound `CCCCCCCCn1cc(CN2[C@H]3CCC[C@@H]2CCC3)c2ccc(OC)cc21` came in with an HC50 at 1 h in data set [1] of 109 µM. Moreover, in data set [2], the IC50 is 31 µM. Further, in data set [4], the selectivity ratio came to 8.
